Test results published in ChEMBL document CHEMBL1240526, “Development of a new epidermal growth factor receptor positron emission tomography imaging agent based on the 3-cyanoquinoline core: synthesis and biological evaluation” (Bioorg Med Chem, 2010).
Blank lines part the entries; values can stand above or below the molecule they belong to.

What was measured:
[1] = molecular target: Epidermal growth factor receptor (Homo sapiens, UniProt P00533); assay: Inhibition of EGFR autophosphorylation in human A431 cells; format: cell-based, A-431
[2] = Biodistribution in human A431 cell xenografted nu/nu BALB/c mouse urine at 3.7 MBq after 60 mins; format: ADME, organism-based, A-431; settings: in vivo, 1 h
Spleen = assay: Biodistribution in human A431 cell xenografted nu/nu BALB/c mouse spleen at 3.7 MBq after 60 mins; format: ADME, organism-based, A-431; settings: in vivo, 1 h
Heart = assay: Biodistribution in human A431 cell xenografted nu/nu BALB/c mouse heart at 3.7 MBq after 60 mins; format: ADME, organism-based, A-431; settings: in vivo, 1 h
[3] = Biodistribution in human A431 cell xenografted nu/nu BALB/c mouse plasma at 3.7 MBq after 60 mins; format: ADME, organism-based, A-431; settings: in vivo, 1 h
[4] = Metabolic stability in mouse plasma assessed as compound remaining at 3.7 MBq after 60 mins; format: ADME, cell-free; settings: read-out: Stability
Procedure, shortened: (§1)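 Non-tumor-bearing mice received 3.7 MBq of the ¹⁸F tracer iv. Plasma and liver were collected at 2, 30 and 60 min and snap-frozen. Samples were extracted in ice-cold MeOH (liver homogenized), centrifuged at 4 °C, then dried, filtered and run on radio-HPLC. Parent fraction = parent peak over total chromatogram radioactivity; plasma extraction efficiency 83.5%. Mean of three studies per time point.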

[5] = Biodistribution in human A431 cell xenografted nu/nu BALB/c mouse empty caecum at 3.7 MBq after 60 mins; format: ADME, organism-based, A-431; settings: in vivo, 1 h
[6] = Metabolic stability in mouse liver assessed as compound remaining at 3.7 MBq after 60 mins; format: ADME, tissue-based; settings: read-out: Stability; procedure, shortened: as §1
Duodenum [7] = assay: Biodistribution in human A431 cell xenografted nu/nu BALB/c mouse full duodenum at 3.7 MBq after 60 mins; format: ADME, organism-based, A-431; settings: in vivo, 1 h
Colon [8] = assay: Biodistribution in human A431 cell xenografted nu/nu BALB/c mouse full colon at 3.7 MBq after 60 mins; format: ADME, organism-based, A-431; settings: in vivo, 1 h
Stomach [9] = assay: Biodistribution in human A431 cell xenografted nu/nu BALB/c mouse full stomach at 3.7 MBq after 60 mins; format: ADME, organism-based, A-431; settings: in vivo, 1 h
Jejunum [10] = assay: Biodistribution in human A431 cell xenografted nu/nu BALB/c mouse empty jejunum at 3.7 MBq after 60 mins; format: ADME, organism-based, A-431; settings: in vivo, 1 h
[11] = Metabolic stability in mouse plasma assessed as compound remaining at 3.7 MBq after 2 mins; format: ADME, cell-free; settings: read-out: Stability; procedure, shortened: as §1
Colon [12] = assay: Biodistribution in human A431 cell xenografted nu/nu BALB/c mouse empty colon at 3.7 MBq after 60 mins; format: ADME, organism-based, A-431; settings: in vivo, 1 h
[13] = Metabolic stability in mouse liver assessed as compound remaining at 3.7 MBq after 30 mins; format: ADME, tissue-based; settings: read-out: Stability; procedure, shortened: as §1
Lung = assay: Biodistribution in human A431 cell xenografted nu/nu BALB/c mouse lung at 3.7 MBq after 60 mins; format: ADME, organism-based, A-431; settings: in vivo, 1 h
[14] = Biodistribution in human A431 cell xenografted nu/nu BALB/c mouse gallbladder at 3.7 MBq after 60 mins; format: ADME, organism-based, Gall bladder, A-431; settings: in vivo, 1 h
Kidney = assay: Biodistribution in human A431 cell xenografted nu/nu BALB/c mouse kidney at 3.7 MBq after 60 mins; format: ADME, organism-based, A-431; settings: in vivo, 1 h
[15] = Biodistribution in human A431 cell xenografted nu/nu BALB/c mouse full caecum at 3.7 MBq after 60 mins; format: ADME, organism-based, A-431; settings: in vivo, 1 h
Muscle tissue = assay: Biodistribution in human A431 cell xenografted nu/nu BALB/c mouse muscle at 3.7 MBq after 60 mins; format: ADME, organism-based, A-431; settings: in vivo, 1 h
[16] = Biodistribution in human A431 cell xenografted nu/nu BALB/c mouse tumor at 3.7 MBq after 60 mins; format: ADME, organism-based, Neoplasm, A-431; settings: in vivo, 1 h
Brain = assay: Biodistribution in human A431 cell xenografted nu/nu BALB/c mouse brain at 3.7 MBq after 60 mins; format: ADME, organism-based, A-431; settings: in vivo, 1 h
[17] = Metabolic stability in mouse plasma assessed as compound remaining at 3.7 MBq after 30 mins; format: ADME, cell-free; settings: read-out: Stability; procedure, shortened: as §1
Stomach [18] = assay: Biodistribution in human A431 cell xenografted nu/nu BALB/c mouse empty stomach at 3.7 MBq after 60 mins; format: ADME, organism-based, A-431; settings: in vivo, 1 h
Jejunum [19] = assay: Biodistribution in human A431 cell xenografted nu/nu BALB/c mouse full jejunum at 3.7 MBq after 60 mins; format: ADME, organism-based, A-431; settings: in vivo, 1 h
Blood = assay: Biodistribution in human A431 cell xenografted nu/nu BALB/c mouse blood at 3.7 MBq after 60 mins; format: ADME, organism-based, A-431; settings: in vivo, 1 h
[20] = Metabolic stability in mouse liver assessed as compound remaining at 3.7 MBq after 2 mins; format: ADME, tissue-based; settings: read-out: Stability; procedure, shortened: as §1
[21] = Biodistribution in human A431 cell xenografted nu/nu BALB/c mouse liver at 3.7 MBq after 60 mins; format: ADME, organism-based, A-431; settings: in vivo, 1 h
Bone = assay: Biodistribution in human A431 cell xenografted nu/nu BALB/c mouse bone at 3.7 MBq after 60 mins; format: ADME, organism-based, Bone element, A-431; settings: in vivo, 1 h
Duodenum [22] = assay: Biodistribution in human A431 cell xenografted nu/nu BALB/c mouse empty duodenum at 3.7 MBq after 60 mins; format: ADME, organism-based, A-431; settings: in vivo, 1 h

Epidermal growth factor receptor, sequence (P00533 whole entry): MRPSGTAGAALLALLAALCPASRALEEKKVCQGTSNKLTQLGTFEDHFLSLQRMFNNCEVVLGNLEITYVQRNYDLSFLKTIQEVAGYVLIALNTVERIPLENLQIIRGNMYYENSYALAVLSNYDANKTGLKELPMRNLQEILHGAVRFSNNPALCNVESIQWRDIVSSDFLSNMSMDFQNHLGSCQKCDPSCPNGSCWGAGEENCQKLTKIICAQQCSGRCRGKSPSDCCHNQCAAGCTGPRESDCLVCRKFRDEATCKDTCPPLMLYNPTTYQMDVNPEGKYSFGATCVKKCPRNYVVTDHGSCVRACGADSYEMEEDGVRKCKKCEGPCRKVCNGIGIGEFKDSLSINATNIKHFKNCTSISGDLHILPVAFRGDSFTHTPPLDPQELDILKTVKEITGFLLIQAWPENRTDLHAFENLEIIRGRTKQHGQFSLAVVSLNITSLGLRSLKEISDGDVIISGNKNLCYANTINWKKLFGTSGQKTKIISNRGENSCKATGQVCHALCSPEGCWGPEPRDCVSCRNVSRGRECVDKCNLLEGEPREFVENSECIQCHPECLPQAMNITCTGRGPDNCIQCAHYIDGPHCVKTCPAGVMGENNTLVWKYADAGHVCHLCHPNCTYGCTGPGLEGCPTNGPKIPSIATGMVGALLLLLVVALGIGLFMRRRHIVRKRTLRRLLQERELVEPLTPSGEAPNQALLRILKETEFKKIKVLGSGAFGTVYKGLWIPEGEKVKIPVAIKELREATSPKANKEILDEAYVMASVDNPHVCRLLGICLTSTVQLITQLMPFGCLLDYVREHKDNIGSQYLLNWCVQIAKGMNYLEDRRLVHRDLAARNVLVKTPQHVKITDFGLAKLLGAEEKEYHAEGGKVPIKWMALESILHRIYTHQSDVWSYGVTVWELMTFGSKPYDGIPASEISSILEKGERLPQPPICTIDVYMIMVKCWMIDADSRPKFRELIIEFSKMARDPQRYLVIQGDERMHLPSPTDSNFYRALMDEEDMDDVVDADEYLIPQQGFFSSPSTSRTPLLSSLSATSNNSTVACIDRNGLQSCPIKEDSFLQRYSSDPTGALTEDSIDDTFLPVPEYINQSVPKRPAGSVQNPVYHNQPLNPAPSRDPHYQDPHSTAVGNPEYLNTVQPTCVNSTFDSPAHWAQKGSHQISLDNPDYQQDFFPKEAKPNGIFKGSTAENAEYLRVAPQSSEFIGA

IC50 [1]: > 1000 nM
SMILES: Nc1cc2ncnc(Nc3cccc(Br)c3)c2cc1N

Drug uptake [2]: 0.151 % ID/g | Drug uptake (Spleen): 0.211 % ID/g | Drug uptake (Heart): 0.041 % ID/g | Drug uptake [3]: 0.027 % ID/g | remaining at 1 h [4]: 49.8% | Drug uptake [5]: 0.068 % ID/g | remaining at 1 h [6]: 75.5% | Drug uptake (Duodenum [7]): 1.987 % ID/g | Drug uptake (Colon [8]): 0.236 % ID/g | Drug uptake (Stomach [9]): 1.341 % ID/g | Drug uptake (Jejunum [10]): 0.344 % ID/g | remaining at 2 min [11]: 98.9% | Drug uptake (Colon [12]): 0.197 % ID/g | remaining at 0.5 h [13]: 85.1% | Drug uptake (Lung): 0.138 % ID/g | Drug uptake [14]: 8.561 % ID/g | Drug uptake (Kidney): 0.711 % ID/g | Drug uptake [15]: 0.161 % ID/g | Drug uptake (Muscle tissue): 0.018 % ID/g | Drug uptake [16]: 0.082 % ID/g | Drug uptake (Brain): 0.006 % ID/g | remaining at 0.5 h [17]: 62.8% | Drug uptake (Stomach [18]): 0.215 % ID/g | Drug uptake (Jejunum [19]): 0.489 % ID/g | Drug uptake (Blood): 0.022 % ID/g | remaining at 2 min [20]: 95% | Drug uptake [21]: 0.392 % ID/g | Drug uptake (Bone): 0.031 % ID/g | Drug uptake (Duodenum [22]): 1.453 % ID/g
SMILES: CCOc1cc2ncc(C#N)c(Nc3ccc(F)c(Cl)c3)c2cc1NC(=O)/C=C/CNCc1cn(CCF)nn1
